Data: ChEMBL document CHEMBL1148725, “2,2,2-Trichloro-N-({2-[2-(dimethylamino)ethyl]-1,3-dioxo-2,3-dihydro-1H-benzo[de]isoquinolin- 5-yl}carbamoyl)acetamide (UNBS3157), a novel nonhematotoxic naphthalimide derivative with potent antitumor activity” (J Med Chem, 2007)
pIC50: −log10 of the molar value. Activity calls are given as the source filed them. No cut-off for these calls is given here.

What was measured:
Mus musculus [1] = assay: Hematotoxicity in B6D2F1 mouse assessed as platelet count at 120 mg/kg, po; format: organism-based; design: dose 120 mg/kg, route oral; settings: in vivo
DU-145 [2] = assay: Induction of apoptosis in human DU145 cells at 10 uM after 72 hrs; format: functional
Summary of the method: (§1)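 Prostate cancer cells exposed for 72 h to 0, 1 or 10 µM. Apoptosis quantified by flow cytometry after Annexin V-FITC staining.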

Mus musculus [3] = assay: Hematotoxicity in B6D2F1 mouse assessed as WBC count at 160 mg/kg, po; format: organism-based; design: dose 160 mg/kg, route oral; settings: in vivo
A549 [4] = assay: Antitumor activity against human A549 cells xenografted in mouse at 10 mg/kg, iv; format: functional, organism-based; design: dose 10 mg/kg
Summary of the method: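 Human A549 NSCLC cells grafted orthotopically into the lungs of immunocompromised mice. Compound given i.v. at 10 mg/kg. Survival gain assessed by survival curve analysis.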

[5] = target: DNA topoisomerase 2-alpha (Homo sapiens) (UniProt P11388); assay: Inhibition of human topoisomerase 2-mediated kinetoplast DNA […] at 50 uM
Sequence of DNA topoisomerase 2-alpha (Homo sapiens) (P11388 whole entry): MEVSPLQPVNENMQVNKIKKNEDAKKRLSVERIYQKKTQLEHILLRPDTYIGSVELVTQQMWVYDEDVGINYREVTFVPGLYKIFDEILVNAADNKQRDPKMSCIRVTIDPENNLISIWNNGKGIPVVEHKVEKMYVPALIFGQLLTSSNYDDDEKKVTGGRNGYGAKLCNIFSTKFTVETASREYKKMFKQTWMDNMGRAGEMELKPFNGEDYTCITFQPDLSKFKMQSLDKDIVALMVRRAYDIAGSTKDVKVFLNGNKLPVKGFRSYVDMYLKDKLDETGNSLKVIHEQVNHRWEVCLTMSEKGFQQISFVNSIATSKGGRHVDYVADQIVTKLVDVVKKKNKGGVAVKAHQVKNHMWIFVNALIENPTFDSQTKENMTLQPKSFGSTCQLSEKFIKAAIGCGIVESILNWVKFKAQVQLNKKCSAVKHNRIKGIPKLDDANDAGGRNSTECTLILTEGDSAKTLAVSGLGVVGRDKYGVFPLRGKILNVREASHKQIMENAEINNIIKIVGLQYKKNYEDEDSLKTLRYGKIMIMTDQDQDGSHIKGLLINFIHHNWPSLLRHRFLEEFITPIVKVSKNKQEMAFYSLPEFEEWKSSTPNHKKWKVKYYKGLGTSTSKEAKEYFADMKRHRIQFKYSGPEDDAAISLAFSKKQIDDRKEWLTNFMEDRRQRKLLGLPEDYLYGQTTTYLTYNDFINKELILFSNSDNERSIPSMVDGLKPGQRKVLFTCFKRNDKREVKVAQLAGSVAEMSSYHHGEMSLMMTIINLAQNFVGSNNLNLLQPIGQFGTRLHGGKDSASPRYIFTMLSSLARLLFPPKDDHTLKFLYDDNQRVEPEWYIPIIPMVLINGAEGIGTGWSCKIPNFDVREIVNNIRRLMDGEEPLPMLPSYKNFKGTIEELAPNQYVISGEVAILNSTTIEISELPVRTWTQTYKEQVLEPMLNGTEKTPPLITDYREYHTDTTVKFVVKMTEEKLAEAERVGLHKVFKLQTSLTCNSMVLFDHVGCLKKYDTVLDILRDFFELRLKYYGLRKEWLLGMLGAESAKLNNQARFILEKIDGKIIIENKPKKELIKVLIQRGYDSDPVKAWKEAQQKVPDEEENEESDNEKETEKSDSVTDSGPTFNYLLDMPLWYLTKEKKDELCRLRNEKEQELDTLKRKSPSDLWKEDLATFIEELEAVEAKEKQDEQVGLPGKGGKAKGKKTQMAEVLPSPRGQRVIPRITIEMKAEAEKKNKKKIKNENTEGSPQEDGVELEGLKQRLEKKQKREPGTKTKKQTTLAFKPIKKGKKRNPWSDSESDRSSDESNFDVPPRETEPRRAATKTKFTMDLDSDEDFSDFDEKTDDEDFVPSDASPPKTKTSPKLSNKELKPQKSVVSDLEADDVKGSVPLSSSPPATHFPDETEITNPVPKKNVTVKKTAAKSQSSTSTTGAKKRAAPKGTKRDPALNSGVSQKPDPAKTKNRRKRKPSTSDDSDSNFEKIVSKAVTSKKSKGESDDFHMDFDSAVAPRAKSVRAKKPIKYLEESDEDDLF
Summary of the method: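 Topoisomerase II strand-passage activity by kDNA decatenation; compounds at 50 µM; catenated networks stay in wells, decatenated kDNA enters ethidium bromide-stained agarose gel; no-enzyme and no-drug reactions as controls.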

[6] = Antiproliferative activity against Hs683 cells after 72 hrs by MTT assay; format: functional, cell-based, Homo sapiens, Hs 683; settings: Homo sapiens, Hs 683, 72 h
Summary of the method: (§2)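 Cells cultured with each compound for three days; growth then read by the MTT colorimetric assay and reported as IC50 (µM).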

PC-3 [7] = assay: Induction of autophagy in human PC3 cells by acridine orange staining at 10 uM after 72 hrs; format: functional
Mus musculus [8] = assay: Hematotoxicity in ip dosed B6D2F1 mouse assessed as decrease in WBC count; format: organism-based; settings: in vivo
Summary of the method: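 Healthy female B6D2F1 mice, 10 per group, were dosed i.p. three times a week for five consecutive weeks (15 doses). Each compound was given at two dose levels chosen relative to its MTD, in DMSO/saline 5:95 v/v. Mice were sacrificed 3 days after the last dose, and platelet, RBC and WBC counts were taken by Coulter counter. Data are mean ± SEM.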

L1210 [9] = assay: Antitumor activity in L1210 cells xenografted B6D2F1 mouse at 80 mg/kg, ip relative to control; format: functional; settings: route intraperitoneal
Summary of the method: (§3)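 Mice grafted with L1210 leukaemia cells on day 0, then dosed i.p. four times weekly on days 1-4 and 8-11. Five mice per group. Outcome is %T/C, the median survival of treated over control. Kruskal-Wallis test followed by Dunn comparisons against control.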

LoVo = assay: Antiproliferative activity against LoVo cells after 72 hrs by MTT assay; format: functional, cell-based, Homo sapiens; settings: Homo sapiens, LoVo, 72 h; summary of the method: as §2
PC-3 [10] = assay: Induction of apoptosis in human PC3 cells at 10 uM after 72 hrs; format: functional; summary of the method: as §1
Mus musculus [11] = assay: Hematotoxicity in B6D2F1 mouse assessed as platelet count at 160 mg/kg, po; format: organism-based; design: dose 160 mg/kg, route oral; settings: in vivo
PC-3 [12] = assay: Induction of apoptosis in human PC3 cells assessed as p53 activation; format: functional, cell-based
Summary of the method: (§4)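 PC-3 and DU-145 cells treated over 72 h at 1 and 10 µM, compared with untreated cells. p53, PARP cleavage and procaspase-3/-9 activation assessed by immunoblotting.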

Mus musculus [13] = assay: Hematotoxicity in B6D2F1 mouse assessed as RBC count at 40 mg/kg, iv; format: organism-based; design: dose 40 mg/kg, route intravenous; settings: in vivo
Mus musculus [14] = assay: Hematotoxicity in B6D2F1 mouse assessed as platelet count at 10 mg/kg, iv; format: organism-based; design: dose 10 mg/kg, route intravenous; settings: in vivo
L1210 [15] = assay: Antitumor activity in L1210 cells xenografted B6D2F1 mouse at 40 mg/kg, ip relative to control; format: functional; settings: route intraperitoneal; summary of the method: as §3
MCF7 [16] = assay: Antiproliferative activity against MCF7 cells after 72 hrs by MTT assay; format: functional, cell-based, Homo sapiens; settings: Homo sapiens, MCF7, 72 h; summary of the method: as §2
HCT-15 = assay: Antiproliferative activity against HCT15 cells after 72 hrs by MTT assay; format: functional, cell-based, Homo sapiens; settings: Homo sapiens, HCT-15, 72 h; summary of the method: as §2
Mus musculus [17] = assay: Hematotoxicity in B6D2F1 mouse assessed as RBC count at 160 mg/kg, po; format: organism-based; design: dose 160 mg/kg, route oral; settings: in vivo
[18] = Toxicity in ip dosed B6D2F1 mouse; format: organism-based; settings: in vivo
Summary of the method: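 Acute MTD was set by a single i.p. dose to groups of three healthy female B6D2F1 mice, at 2.5, 5, 10, 20, 40, 80 and 160 mg/kg. The MTD is the dose just below the lowest dose that killed at least one mouse.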

Mus musculus [19] = assay: Hematotoxicity in B6D2F1 mouse assessed as platelet count at 80 mg/kg, po; format: organism-based; design: dose 80 mg/kg, route oral; settings: in vivo
DU-145 [20] = assay: Induction of apoptosis in human DU145 cells assessed as procaspase-8 activation; format: functional, cell-based
DU-145 [21] = assay: Induction of apoptosis in human DU145 cells assessed as procaspase-9 activation; format: functional, cell-based; summary of the method: as §4
MCF7 [22] = assay: Induction of apoptosis in human MCF7 cells assessed as p53 activation; format: functional, cell-based
Summary of the method: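 MCF-7 cells treated and p53 activation assessed by immunoblotting, with tubulin as loading control. Adriamycin (2.5 µM, 24 h) served as positive control.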

A549 [23] = assay: Antiproliferative activity against A549 cells after 72 hrs by MTT assay; format: functional, cell-based, Homo sapiens; settings: Homo sapiens, A549, 72 h; summary of the method: as §2

In the case of `CN(C)CCN1C(=O)c2cccc3cc(NC(=O)NC(=O)C(Cl)(Cl)Cl)cc(c23)C1=O`, the Activity (Mus musculus [1]) was 977 10^3 /uL, the Activity (DU-145 [2]) was 15% and the Activity (Mus musculus [3]) was 2.82 10^3 /uL. For the same compound, the Activity (A549 [4]) was “Active”, the Activity [5] was “Active” and the pIC50 [6] was 6.10. For the same compound, the Activity (PC-3 [7]) was 35%, the Activity (Mus musculus [8]) was “Non-toxic” and the Activity (L1210 [9]) was greater than 300%. For the same compound, the pIC50 (LoVo) was 6.05, the Activity (PC-3 [10]) was 10% and the Activity (Mus musculus [11]) was 1005 10^3 /uL. The Activity (PC-3 [12]) was “inactive”, the Activity (Mus musculus [13]) was 9.1 10^6 /uL and the Activity (Mus musculus [14]) was 402 10^3 /uL. The Activity (L1210 [15]) was 272%, the pIC50 (MCF7 [16]) was 5.74 and the pIC50 (HCT-15) was 6.05. The Activity (Mus musculus [17]) was 10.13 10^6 /uL, the MTD [18] was greater than 160 mg/kg and the Activity (Mus musculus [19]) was 872 10^3 /uL. The Activity (DU-145 [20]) was “inactive”, the Activity (DU-145 [21]) was “inactive” and the Activity (MCF7 [22]) was “inactive”. For the same compound, the pIC50 (A549 [23]) was 6.05.
